Reference: PubChem BioAssay
Inconclusive results are not listed.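 The calls were made as follows, unless noted: active = inhibition over a set limit, the all-compound mean plus 3 SD, in both replicate runs; inconclusive = over that limit in just one replicate run; inactive = at or under that limit in both runs.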

Key:
[1] = S. cerevisiae growth inhibition in permissive medium (OD615), pilot counter-assay for S. cerevisiae lifespan shortening project, permissive growth control (AID 705;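 active = growth inhibition above 25% in both replicates, a cutoff set 3 SD above the mean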); conditions: OD615, 24 h, at 10 µM, stronger effect = higher value
Outline: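 assay system = Saccharomyces cerevisiae strain carrying genetically modified DeaD replicative-lifespan system | technique = absorbance (optical density) at 615 nm | buffer or medium = permissive raffinose/galactose medium | timing = cells pre-grown 4 h, then 24 h compound exposure, 30 °C humidified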

[2] = S. cerevisiae growth inhibition in restrictive medium, OD615, pilot screen, restrictive growth control, yeast lifespan reduction project (AID 706;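 active = growth inhibition above a set limit, 3 SD over mean compound inhibition, in both replicates, cut at about 43% in these data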;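 also: modified DeaD lifespan yeast strain shifted to restrictive glucose medium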); conditions: OD615, 48 h, at 10 µM, stronger effect = higher value
Outline: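 System: modified S. cerevisiae. Buffer or medium: CSMM-D glucose medium. Incubation: 4 h pre-growth plus 48 h compound exposure, 30 °C. Detection: absorbance (optical density) measured at 615 nm.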

[3] = doxorubicin toxicity protection in MRP-1 cells – H69AR cells, CellTiter-Glo, duplicate, MRP-1 activator project, pilot screen (AID 807;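 active = viability increase at or above a cutoff of the median across tested compounds plus 3 SD, cut at about 8.5% in these data, passing the limit was not always enough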;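 also: compound pretreatment 18-22 h then 72 h combined with doxorubicin; 0% = doxorubicin alone and 100% = vehicle without doxorubicin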); conditions: H69AR viability with doxorubicin, CellTiter-Glo luminescence; at 10 µM; stronger effect = higher value
[4] = viability of HCT116 without oncogenic beta-catenin – human colon tumor cells, pilot screen (AID 823;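 active = cell viability at or below a set limit in both duplicate runs, the limit being the all-compound median minus 4 SD, cut at about 23% in these data, passing the limit was not always enough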;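 also: 0% = wells killed by 20 µM Hyamine and 100% = untreated DMSO cell wells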); conditions: HCT116 beta-catenin knockout viability, CellTiter-Glo, 60 h; at 10 µM; stronger effect = lower value
[5] = viability of PTEN-null HCT116 cells – cell-based, HCT116 clonal line, CellTiter-Glo, pilot screen (AID 824;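 active = viability at or below 27.92% in each of two runs, the all-compound median minus 4 SD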;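 also: 0% = 20 µM Hyamine control and 100% = vehicle cell control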); conditions: HCT116 PTEN-deleted viability, 60 h, at 10 µM, stronger effect = lower value
[6] = RAM pathway blockade in budding yeast – dse1pr::URA3 reporter, 5-FOA selection, pilot screen (AID 869);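 also: 0% = DMSO wells with no growth and 100% = 10 µM 1-NA-PP1 with full growth; RAM network block rescues cells from 5-FOA so hits raise OD615 growth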; conditions: S. cerevisiae dse1pr::URA3 5-FOA growth, OD615, 2 d; at 10 µM; stronger effect = higher value; strain carries analog-sensitive mutant Cbk1 kinase
[7] = RAM signaling pathway blockade in yeast – S. cerevisiae, Pdr1DBD-CYC8 efflux-inhibited sensitized strain, primary screen (AID 1298;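 active = RAM network inhibition above 8.4% in each of two replicates, 3 SD over the compound average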;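 also: 0% = DMSO untreated cells without growth and 100% = 10 µM 1-NA-PP1 full growth; higher means more yeast growth rescued from 5-FOA killing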); conditions: S. cerevisiae cbk1-as DSE1-URA3 strain, 5-FOA growth OD615, 2 d; at 50 µM; stronger effect = higher value

CCC(CC)C(=O)NCc1ccccc1OC
inactive: growth inhibition [1] 4.68% | growth inhibition [2] -4.89% | viability increase [3] -0.51% | viability [4] 99.1% | viability [5] 101% | inhibition [6] 0.98% | RAM network inhibition [7] 2.02%

Cn1c(=O)c2c(nc(CN3CCN(Cc4ccccc4)CC3)n2Cc2ccccc2)n(C)c1=O
inactive: growth inhibition [1] -6.72% | growth inhibition [2] -11.8% | viability increase [3] -0.85% | viability [4] 85.6% | viability [5] 88% | inhibition [6] 2.02% | RAM network inhibition [7] -0.01%

c1ccc(C2NCCn3cccc32)cc1 (stereo not drawn)
inactive: growth inhibition [1] -8.84% | growth inhibition [2] -13.7% | viability increase [3] -2.82% | viability [4] 99% | viability [5] 98% | inhibition [6] 0.21% | RAM network inhibition [7] 2.74%

C=C(C)c1cccc(C(C)(C)NC(=O)N2CCN(c3ccccn3)CC2)c1
inactive: growth inhibition [1] -11.1% | growth inhibition [2] 0.485% | viability increase [3] -0.48% | viability [4] 75.8% | viability [5] 89.6% | inhibition [6] 1.06% | RAM network inhibition [7] 1.43%

Cn1c(NC(=O)Cc2cccs2)cc(=O)n(C)c1=O
inactive: growth inhibition [1] 5.64% | growth inhibition [2] 5.55% | viability increase [3] -0.45% | viability [4] 105% | viability [5] 101% | inhibition [6] 1.26% | RAM network inhibition [7] -2.37%

O=C(C1CC(=O)N(C2CCCC2)C1)N1CCN(c2ccc(F)cc2)CC1 (stereo not drawn)
inactive: growth inhibition [1] -1.42% | growth inhibition [2] 1.6% | viability increase [3] 0.11% | viability [4] 94.3% | viability [5] 95.2% | inhibition [6] 1.39% | RAM network inhibition [7] 2.53%

CCCn1c(=S)[nH]c2cc(C(=O)NCC3CCCO3)ccc2c1=O (stereo not drawn)
inactive: growth inhibition [1] -1.52% | growth inhibition [2] 7.49% | viability increase [3] 0.21% | viability [4] 104% | viability [5] 86.5% | inhibition [6] 1.96% | RAM network inhibition [7] 2.81%

CCC1Oc2ccc(C)cc2N(CC(=O)N2CCN(c3ccc(F)cc3)CC2)C1=O (stereo not drawn)
inactive: growth inhibition [1] 5.46% | growth inhibition [2] 11.1% | viability increase [3] -3.35% | viability [4] 90% | viability [5] 83.5% | inhibition [6] -0.495% | RAM network inhibition [7] -0.06%

CN1CCc2c(c3ccccc3n2Cc2ccccc2)C1
inactive: growth inhibition [1] -5.23% | growth inhibition [2] -8.68% | viability increase [3] -5.7% | viability [4] 57.9% | viability [5] 63.9% | inhibition [6] 1.27% | RAM network inhibition [7] 5.12%

CC(c1ccccc1)C1C(C#N)=C(N)OC2=C1C(=O)CCC2 (stereo not drawn)
inactive: growth inhibition [1] -19% | growth inhibition [2] -12.4% | viability increase [3] -0.93% | viability [4] 88% | viability [5] 91.3% | inhibition [6] 3.24% | RAM network inhibition [7] 1.95%

COc1ccc(OC)c(N(CC(=O)Nc2ccc3c(c2)OCCO3)S(C)(=O)=O)c1
inactive: growth inhibition [1] -6.81% | growth inhibition [2] -3.32% | viability increase [3] -2.52% | viability [4] 92.4% | viability [5] 89.8% | inhibition [6] 0.825% | RAM network inhibition [7] 3.49%

O=C(CCNS(=O)(=O)c1cccc2nsnc12)NC1CCN(Cc2ccccc2)CC1
inactive: growth inhibition [1] -3.28% | growth inhibition [2] -9.7% | viability increase [3] -2.01% | viability [4] 87% | viability [5] 89% | inhibition [6] -0.175% | RAM network inhibition [7] 5.02%

Cc1ccc(C2/C(=C(/O)c3ccc(Cl)cc3)C(=O)C(=O)N2CC2CCCO2)o1 (stereo not drawn)
inactive: growth inhibition [1] -7.4% | growth inhibition [2] 12.5% | viability increase [3] -3.2% | viability [4] 95.1% | viability [5] 96.4% | inhibition [6] 0.77% | RAM network inhibition [7] -0.36%

COC(=O)c1ccccc1NC(=O)CS(=O)(=O)Cc1nc(-c2ccc(C)cc2)oc1C
inactive: growth inhibition [1] -9.1% | growth inhibition [2] -21.8% | viability increase [3] -2.52% | viability [4] 93.5% | viability [5] 87.8% | inhibition [6] 4.7% | RAM network inhibition [7] 4.03%

Oc1c(C(c2ccc(F)cc2)N2CCc3ccccc3C2)sc2ncnn12 (stereo not drawn)
inactive: growth inhibition [1] -5.9% | growth inhibition [2] -6.98% | viability increase [3] 4.08% | viability [4] 103% | viability [5] 91.7% | inhibition [6] 2.67% | RAM network inhibition [7] 3.09%

CCOCC(=O)NCc1ccc2c(c1)cc(C)n2C
inactive: growth inhibition [1] -13.8% | growth inhibition [2] -14% | viability increase [3] -1.45% | viability [4] 103% | viability [5] 97.3% | inhibition [6] 0.65% | RAM network inhibition [7] 0.21%

O=C(NCc1ccco1)C1CCN(c2nc3ccccc3n2Cc2ccc(F)cc2)CC1
inactive: growth inhibition [1] -6.36% | growth inhibition [2] -0.175% | viability increase [3] -5.61% | viability [4] 78.1% | viability [5] 73.9% | inhibition [6] 0.41% | RAM network inhibition [7] 7.12%

Cc1cc2ccccc2n1CCNC(=O)c1cccs1
inactive: growth inhibition [1] 0.02% | growth inhibition [2] 7.93% | viability increase [3] -2.29% | viability [4] 92.6% | viability [5] 91.4% | inhibition [6] 1.69% | RAM network inhibition [7] 3.36%

CCOc1ccc(S(=O)(=O)N(CC(=O)O)c2ccccc2)cc1
inactive: growth inhibition [1] -1.83% | growth inhibition [2] -7.26% | viability increase [3] -2.11% | viability [4] 102% | viability [5] 93.6% | inhibition [6] 1.07% | RAM network inhibition [7] 2.61%

N#CC1=C(SCC(N)=O)NC(=O)CC1c1ccccc1Cl (stereo not drawn)
inactive: growth inhibition [1] -3.39% | growth inhibition [2] -17.1% | viability increase [3] -2.43% | viability [4] 98% | viability [5] 96.5% | inhibition [6] 0.635% | RAM network inhibition [7] -0.49%

CC1CCN(c2ncnc3c2cnn3-c2ccccc2)CC1
inactive: growth inhibition [1] 7.81% | growth inhibition [2] 10.9% | viability increase [3] 4.17% | viability [4] 77.8% | viability [5] 87.3% | inhibition [6] 0.495% | RAM network inhibition [7] -1.46%

COC(=O)c1nc2n(n1)C(c1cccc(Cl)c1)C1=C(CC(C)(C)CC1=O)N2 (stereo not drawn)
inactive: growth inhibition [1] 2.12% | growth inhibition [2] -2.75% | viability increase [3] -2.72% | viability [4] 98.7% | viability [5] 99.8% | inhibition [6] 0.75% | RAM network inhibition [7] -0.77%

CN(C)S(=O)(=O)N1CCC(Cc2ccccc2)CC1
inactive: growth inhibition [1] -9.73% | growth inhibition [2] 3.98% | viability increase [3] -0.78% | viability [4] 85.3% | viability [5] 85% | inhibition [6] -0.275% | RAM network inhibition [7] 1.8%

O=C(Cn1cnc2c(cnn2-c2ccc(F)cc2)c1=O)NCCc1ccccc1
inactive: growth inhibition [1] -1.94% | growth inhibition [2] -1.9% | viability increase [3] 1.69% | viability [4] 97.6% | viability [5] 95.7% | inhibition [6] 3.04% | RAM network inhibition [7] 6.6%
